Assay results reported in ChEMBL document CHEMBL1140584, “Novel potent organoselenium compounds as cytotoxic agents in prostate cancer cells” (Bioorg Med Chem Lett, 2007).

Tested on: PC-3
Assay: Cytotoxicity against human PC3 cells at 2 to 10 uM by MTT assay
Format: functional, cell-based
Settings: not given
Outline: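 PC-3 cells (ATCC, tumorigenic metastatic prostate cancer) grown in RPMI 1640 with Glutamax, 10% FBS and 1% penicillin–streptomycin. Seeded at 5·10³ cells/well in complete medium and incubated overnight at 37 °C, 5% CO₂ before compound addition. MTT formazan absorbance read at 570 nm. Percentage viable cells relative to untreated controls used to derive IC50.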

Row | Compound | IC50
1 | CC[Se]/C(=N\C(=O)c1ccccc1)NC(=O)c1ccccc1 | > 10 µM
2 | CS/C(=N\C(=O)c1cccnc1Cl)NC(=O)c1cccnc1Cl | > 10 µM
3 | C[Se]/C(=N\C(=O)c1ccc(Cl)nc1)NC(=O)c1ccc(Cl)nc1 | 9.14 µM
4 | CC(C)[Se]/C(=N\C(=O)c1ccccc1)NC(=O)c1ccccc1 | > 10 µM
5 | COc1cc(OC)cc(C(=O)/N=C(/NC(=O)c2cc(OC)cc(OC)c2)[Se]C)c1 | 6.5 µM
6 | CS/C(=N\C(=O)c1ccccc1)NC(=O)c1ccccc1 | > 10 µM
7 | CS/C(=N\C(=O)c1ccc(Cl)cc1)NC(=O)c1ccc(Cl)cc1 | > 10 µM
8 | C[Se]/C(=N\C(=O)c1ccc(Cl)cc1)NC(=O)c1ccc(Cl)cc1 | 7.6 µM
9 | C[Se]/C(=N\C(=O)c1ccc(C)cc1)NC(=O)c1ccc(C)cc1 | 1.85 µM
10 | CC(C)[Se]/C(=N\C(=O)c1ccc(Cl)cc1)NC(=O)c1ccc(Cl)cc1 | > 10 µM
11 | C[Se]/C(=N\C(=O)c1ccc([N+](=O)[O-])cc1)NC(=O)c1ccc([N+](=O)[O-])cc1 | > 10 µM
12 | C[Se]/C(=N\C(=O)c1ccc(C#N)cc1)NC(=O)c1ccc(C#N)cc1 | > 10 µM
13 | CS/C(=N\C(=O)c1ccc(C)cc1)NC(=O)c1ccc(C)cc1 | > 10 µM
14 | C[Se]/C(=N\C(=O)c1ccc(C(F)(F)F)cc1)NC(=O)c1ccc(C(F)(F)F)cc1 | > 10 µM
15 | C[Se]/C(=N\C(=O)c1ccc(C(C)(C)C)cc1)NC(=O)c1ccc(C(C)(C)C)cc1 | > 10 µM
16 | C[Se]/C(=N\C(=O)c1ccccc1)NC(=O)c1ccccc1 | 2.5 µM
17 | COc1cc(OC)cc(C(=O)/N=C(/NC(=O)c2cc(OC)cc(OC)c2)[Se]C(C)C)c1 | > 10 µM
18 | C[Se](=O)O [METHYLSELENINIC ACID] | 8.38 µM

Tested on: not listed separately
Assay: Toxicity against human RWPE1 cells at 2 to 10 uM by MTT assay
Format: cell-based, RWPE-1
Settings: read-out: LD50 (the source's name)
Outline: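 Non-tumorigenic human prostate RWPE-1 cells (ATCC) kept in keratinocyte-SFM supplemented with 1% FBS and 1% penicillin–streptomycin. MTT read-out as formazan absorbance at 570 nm. Viability expressed as percentage of untreated control cells and used to derive IC50.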

Row | Compound | CC50
19 | C[Se]/C(=N\C(=O)c1ccc(Cl)nc1)NC(=O)c1ccc(Cl)nc1 | > 10 µM
20 | C[Se]/C(=N\C(=O)c1ccc(C)cc1)NC(=O)c1ccc(C)cc1 | > 10 µM
21 | C[Se]/C(=N\C(=O)c1ccccc1)NC(=O)c1ccccc1 | 4.1 µM
